Assay results reported in ChEMBL document CHEMBL3091351, “The 3,7-diazabicyclo[3.3.1]nonane scaffold for subtype selective nicotinic acetylcholine receptor (nAChR) ligands. Part 1: the influence of different hydrogen bond acceptor systems on alkyl and (hetero)aryl substituents” (Bioorg Med Chem, 2013).
pKi: −log10 of the molar value.

What was measured:
[1] = Displacement of [3H]epibatidine from (alpha1)2beta1gammadelta nAChR in Torpedo californica electroplax after 90 mins by liquid scintillation counting analysis; design: species or system Tetronarce californica
Outline: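 Torpedo californica electroplax membranes (60–70 µg) incubated with (±)-[3H]epibatidine and 6–9 test concentrations in HSS buffer, 90 min at 22 °C. 300 µM (−)-nicotine defined non-specific binding. PEI-presoaked glass fibre filtration, scintillation counting; duplicate to quadruplicate, 2–10 independent experiments.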

[2] = target: Neuronal acetylcholine receptor subunit alpha-7 (Rattus norvegicus, UniProt Q05941); assay: Displacement of [3H]methyllycaconitine from alpha7 nAChR in Sprague-Dawley rat forebrain P2 fraction after 90 mins by liquid scintillation counting analysis
Chain of Neuronal acetylcholine receptor subunit alpha-7 (Q05941 whole entry): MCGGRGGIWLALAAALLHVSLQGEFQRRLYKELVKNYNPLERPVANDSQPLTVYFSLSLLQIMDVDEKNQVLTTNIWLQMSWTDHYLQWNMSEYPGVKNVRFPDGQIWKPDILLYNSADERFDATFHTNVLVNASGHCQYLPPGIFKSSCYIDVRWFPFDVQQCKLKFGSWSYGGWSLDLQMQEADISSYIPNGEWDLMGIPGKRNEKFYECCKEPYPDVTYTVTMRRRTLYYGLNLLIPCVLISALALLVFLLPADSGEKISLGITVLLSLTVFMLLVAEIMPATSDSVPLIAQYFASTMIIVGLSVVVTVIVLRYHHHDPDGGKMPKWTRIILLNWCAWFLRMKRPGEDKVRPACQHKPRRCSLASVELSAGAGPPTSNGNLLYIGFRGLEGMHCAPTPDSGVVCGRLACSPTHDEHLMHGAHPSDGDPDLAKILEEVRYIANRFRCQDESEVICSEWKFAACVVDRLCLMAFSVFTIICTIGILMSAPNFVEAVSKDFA

[3] = Displacement of [3H]epibatidine from alpha3beta4 nAChR in calf adrenal membranes fraction after 90 mins by liquid scintillation counting analysis; type: cell membranes, Bos taurus
Outline: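 Calf adrenal membranes (60–70 µg) in HSS buffer with 0.5 nM (±)-[3H]epibatidine, 6–9 test concentrations, 90 min at 22 °C. Non-specific binding with 300 µM (−)-nicotine. PEI-presoaked glass fibre filtration, liquid scintillation read-out; duplicate to quadruplicate, 2–10 independent experiments.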

[4] = target: Neuronal acetylcholine receptor; alpha4/beta2 (Rattus norvegicus, UniProt P09483+P12390); assay: Displacement of [3H]epibatidine from alpha4beta2 nAChR in Sprague-Dawley rat forebrain P2 fraction after 90 mins by liquid scintillation counting analysis
Chain of Neuronal acetylcholine receptor; alpha4/beta2 (P09483 whole entry): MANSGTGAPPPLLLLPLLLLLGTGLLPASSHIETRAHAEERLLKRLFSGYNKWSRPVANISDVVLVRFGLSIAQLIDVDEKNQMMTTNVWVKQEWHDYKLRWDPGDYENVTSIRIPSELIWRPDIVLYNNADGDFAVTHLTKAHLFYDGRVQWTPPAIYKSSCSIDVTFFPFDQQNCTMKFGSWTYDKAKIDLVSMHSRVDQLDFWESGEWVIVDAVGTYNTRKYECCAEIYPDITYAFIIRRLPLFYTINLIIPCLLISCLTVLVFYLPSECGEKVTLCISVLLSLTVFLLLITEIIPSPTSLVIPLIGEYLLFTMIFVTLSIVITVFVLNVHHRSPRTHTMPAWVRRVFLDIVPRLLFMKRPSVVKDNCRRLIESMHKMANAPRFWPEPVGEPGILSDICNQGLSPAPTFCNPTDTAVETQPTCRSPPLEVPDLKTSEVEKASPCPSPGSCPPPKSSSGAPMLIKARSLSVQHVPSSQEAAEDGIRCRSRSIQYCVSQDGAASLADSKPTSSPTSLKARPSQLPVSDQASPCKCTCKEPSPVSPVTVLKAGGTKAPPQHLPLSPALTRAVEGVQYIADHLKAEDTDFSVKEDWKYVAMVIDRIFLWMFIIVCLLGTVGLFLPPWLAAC
Chain of Neuronal acetylcholine receptor; alpha4/beta2 (P12390 whole entry): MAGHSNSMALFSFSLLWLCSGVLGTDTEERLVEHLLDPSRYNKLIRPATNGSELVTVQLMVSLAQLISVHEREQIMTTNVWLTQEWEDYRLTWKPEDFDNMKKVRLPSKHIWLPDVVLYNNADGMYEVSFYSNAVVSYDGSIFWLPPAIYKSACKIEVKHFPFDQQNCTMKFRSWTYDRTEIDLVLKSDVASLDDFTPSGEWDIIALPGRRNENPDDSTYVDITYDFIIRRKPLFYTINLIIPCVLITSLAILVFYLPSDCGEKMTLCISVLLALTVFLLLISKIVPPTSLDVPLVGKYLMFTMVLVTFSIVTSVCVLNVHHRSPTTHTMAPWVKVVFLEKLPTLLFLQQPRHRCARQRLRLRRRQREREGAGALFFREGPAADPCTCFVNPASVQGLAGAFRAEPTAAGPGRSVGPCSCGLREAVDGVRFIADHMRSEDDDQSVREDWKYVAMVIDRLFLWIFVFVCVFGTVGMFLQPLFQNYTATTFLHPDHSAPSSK
Outline: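 Rat forebrain P2 membranes (60 µg protein) in HSS buffer with 0.5 nM (±)-[3H]epibatidine and 6–9 test concentrations. Incubated 90 min at 22 °C; non-specific binding defined with 300 µM (−)-nicotine. Filtered through PEI-presoaked glass fibre filters and counted by liquid scintillation. Run in duplicate to quadruplicate, with 2–10 independent experiments.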

| Structure (SMILES) | pKi [1] | pKi [2] | pKi [3] | pKi [4] |
| --- | --- | --- | --- | --- |
| O=C(c1ccccc1[N+](=O)[O-])N1C[C@@H]2CNC[C@@H](C2)C1 | < 5.00 | < 5.00 | < 5.00 | < 5.00 |
| O=C(c1ccc(Cl)cc1)N1C[C@@H]2CNC[C@@H](C2)C1 |  | < 5.00 |  | 6.89 |
| O=C(c1ccc2ncccc2c1)N1C[C@@H]2CNC[C@@H](C2)C1 |  | < 5.00 | < 5.30 | 7.09 |
| N#Cc1ccc(S(=O)(=O)N2C[C@@H]3CNC[C@@H](C3)C2)cc1 |  | < 5.00 | < 5.00 | 6.19 |
| c1ccc(CN2C[C@@H]3CNC[C@@H](C3)C2)cc1 | < 5.00 | < 5.30 | 6.24 | < 5.00 |
| O=C(c1cccc([N+](=O)[O-])c1)N1C[C@@H]2CNC[C@@H](C2)C1 | < 5.00 | < 5.00 | < 5.00 | < 5.70 |
| O=C(c1ccc([N+](=O)[O-])cc1)N1C[C@@H]2CNC[C@@H](C2)C1 | < 5.30 | 5.76 | 5.38 | 7.80 |
| Cc1ccc(C(=O)N2C[C@@H]3CNC[C@@H](C3)C2)cc1 | < 5.00 | < 5.00 | < 5.30 | 6.66 |
| CCN1C[C@H]2C[C@@H](C1)CN(C(C)=O)C2 |  |  |  | < 5.30 |
| O=C(c1cncc(Br)c1)N1C[C@@H]2CNC[C@@H](C2)C1 | < 5.00 | < 5.00 | < 5.30 | 6.54 |
| O=C(N1CCC(Cc2ccccc2)CC1)N1C[C@@H]2CNC[C@@H](C2)C1 | < 5.30 | < 5.30 | < 5.00 | < 5.00 |
| O=C(c1cccnc1)N1C[C@@H]2CNC[C@@H](C2)C1 | < 5.00 | < 5.00 | < 5.00 | 6.34 |
| O=C(c1ccc(Br)cc1)N1C[C@@H]2CNC[C@@H](C2)C1 |  | < 5.00 | < 5.00 | 6.86 |
| Cc1ccccc1C(=O)N1C[C@@H]2CNC[C@@H](C2)C1 | < 5.00 | < 5.00 | < 5.00 | < 5.00 |
| O=C(c1ccccc1Cl)N1C[C@@H]2CNC[C@@H](C2)C1 |  |  |  | < 5.00 |
| CC(C)(C)OC(=O)N1C[C@@H]2CNC[C@@H](C2)C1 | < 5.00 | < 5.30 | 5.89 | 7.35 |
| CN(C)C(=O)N1C[C@@H]2CNC[C@@H](C2)C1 |  |  | < 6.00 | 6.30 |
| O=C(c1ccc2ccccc2n1)N1C[C@@H]2CNC[C@@H](C2)C1 | < 5.00 |  |  | < 6.00 |
| O=C(c1ccc(F)cc1)N1C[C@@H]2CNC[C@@H](C2)C1 | < 5.00 | < 5.00 | < 5.00 | 6.70 |
| CCN(CC)C(=O)N1C[C@@H]2CNC[C@@H](C2)C1 |  |  |  | < 5.52 |
| O=C(c1cccc(Cl)c1)N1C[C@@H]2CNC[C@@H](C2)C1 |  |  |  | < 6.00 |
| O=C(c1cccc(F)c1)N1C[C@@H]2CNC[C@@H](C2)C1 | < 5.00 |  | < 5.30 | 6.41 |
| O=C(c1cccs1)N1C[C@@H]2CNC[C@@H](C2)C1 | < 5.00 | < 5.00 | < 5.00 | 7.75 |
| O=C(c1ccnc2ccccc12)N1C[C@@H]2CNC[C@@H](C2)C1 | < 5.00 |  | < 5.30 | 6.79 |
| CCCN1C[C@H]2C[C@@H](C1)CN(C(C)=O)C2 |  |  |  | < 5.30 |

| Structure (SMILES) | pKi [1] | pKi [2] | pKi [3] | pKi [4] |
| --- | --- | --- | --- | --- |
| O=C(c1ccccc1)N1C[C@@H]2CNC[C@@H](C2)C1 | < 5.00 | < 5.00 | < 5.30 | 6.34 |
| O=C(c1cccc(C(F)(F)F)c1)N1C[C@@H]2CNC[C@@H](C2)C1 | < 5.00 |  | < 5.52 | 6.83 |
| O=C(c1cccc2ccccc12)N1C[C@@H]2CNC[C@@H](C2)C1 |  | < 5.00 |  | < 5.00 |
| O=C(N1CCOCC1)N1C[C@@H]2CNC[C@@H](C2)C1 |  |  |  | 5.42 |
| O=C(c1ccc2[nH]ccc2c1)N1C[C@@H]2CNC[C@@H](C2)C1 |  |  |  | 5.74 |
| O=C(c1ccc(O)cc1)N1C[C@@H]2CNC[C@@H](C2)C1 |  | < 6.00 |  | 6.98 |
| COc1ccc(C(=O)N2C[C@@H]3CNC[C@@H](C3)C2)c(OC)c1 | < 5.00 | < 5.30 | < 5.30 | < 6.00 |
| O=S(=O)(c1ccccc1)N1C[C@@H]2CNC[C@@H](C2)C1 |  | < 5.00 | < 5.00 | < 5.30 |
| CS(=O)(=O)N1C[C@@H]2CNC[C@@H](C2)C1 | < 5.00 |  |  | < 5.30 |
| Cn1cccc1C(=O)N1C[C@@H]2CNC[C@@H](C2)C1 |  |  |  | 6.18 |
| N#Cc1cccc(S(=O)(=O)N2C[C@@H]3CNC[C@@H](C3)C2)c1 |  | < 5.00 | < 5.00 | 6.01 |
| O=C(c1ccc2ccccc2c1)N1C[C@@H]2CNC[C@@H](C2)C1 |  | < 5.00 | < 5.00 | 6.35 |
| CC(C)(C)c1ccc(C(=O)N2C[C@@H]3CNC[C@@H](C3)C2)cc1 | < 5.00 | < 5.00 | < 5.00 | < 5.00 |
| CC(=O)N1C[C@@H]2C[C@@H](CN(C)C2)C1 |  |  |  | 6.70 |
| O=C(C1CCCCC1)N1C[C@@H]2CNC[C@@H](C2)C1 | < 5.00 | < 5.00 | < 5.30 | < 5.30 |
| O=C(c1cnccn1)N1C[C@@H]2CNC[C@@H](C2)C1 | < 5.00 | < 5.00 | < 5.00 | 7.14 |
| O=S(=O)(c1ccc(Br)cc1)N1C[C@@H]2CNC[C@@H](C2)C1 |  |  |  | < 5.30 |
| N#Cc1ccc(C(=O)N2C[C@@H]3CNC[C@@H](C3)C2)cc1 | < 5.30 | < 5.00 | < 5.00 | 7.68 |
| O=[N+]([O-])c1ccc(S(=O)(=O)N2C[C@@H]3CNC[C@@H](C3)C2)cc1 | < 5.00 | < 5.00 | 5.24 | 6.87 |
| O=C(c1ccc2cn[nH]c2c1)N1C[C@@H]2CNC[C@@H](C2)C1 |  |  |  | 6.69 |
| O=C(N1CCCC1)N1C[C@@H]2CNC[C@@H](C2)C1 | < 5.00 | < 5.00 | < 5.00 | < 5.30 |
| O=C(c1ccc(Cl)nc1)N1C[C@@H]2CNC[C@@H](C2)C1 |  |  | < 6.00 | 6.71 |
| O=C(c1cc2ccccc2[nH]1)N1C[C@@H]2CNC[C@@H](C2)C1 | < 5.00 | < 5.00 | < 5.00 | < 5.00 |
| Cc1ccc(S(=O)(=O)N2C[C@@H]3CNC[C@@H](C3)C2)cc1 |  | < 5.00 | < 5.00 | 6.07 |
| O=C(c1c[nH]c2ccccc12)N1C[C@@H]2CNC[C@@H](C2)C1 | < 5.00 | < 5.00 | < 5.00 | < 5.00 |
